biological target: T1, Melanocortin receptor 3 (Homo sapiens, UniProt P41968); assay: Displacement of europium labeled NDP-alpha-MSH from human MC3 receptor expressed in HEK293 cells; format: cell-based
In short: (§1)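 HEK293 cells stably transfected with each human receptor subtype; competing unlabeled ligands displace a constant concentration of europium-labeled NDP-α-MSH, read by time-resolved fluorometry; IC50 and Ki calculated.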

T1 sequence (P41968 whole entry): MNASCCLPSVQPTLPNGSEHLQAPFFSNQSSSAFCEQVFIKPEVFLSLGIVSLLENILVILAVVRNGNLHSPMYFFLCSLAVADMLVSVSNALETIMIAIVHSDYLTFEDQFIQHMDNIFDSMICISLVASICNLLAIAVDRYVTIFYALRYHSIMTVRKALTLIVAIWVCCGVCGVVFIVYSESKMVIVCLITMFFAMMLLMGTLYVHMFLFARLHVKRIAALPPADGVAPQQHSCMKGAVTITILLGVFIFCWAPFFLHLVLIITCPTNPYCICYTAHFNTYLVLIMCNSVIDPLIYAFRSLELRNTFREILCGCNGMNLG

Point of comparison: `N=C(N)NCCC[C@H](CC1CCCCC1)NC(=O)[C@H](N)Cc1ccc(F)cc1`, Ki 9.1 µM. Against it:
- NC(N)=NCCC[C@@H](CN1CCCCC1)NC(=O)[C@H](N)Cc1ccc(F)cc1 — higher, > 100 µM
- N[C@H](Cc1ccc(Cl)cc1)C(=O)N1CCC(Cn2cncn2)(C2CCCCC2)CC1 — 4-fold lower, 2.3 µM
- N[C@H](Cc1ccc(F)cc1)C(=O)NCCC(Cn1cncn1)C1CCCCC1 (some centres undefined) — 2-fold lower, 4.5 µM
- N=C(N)NCCC[C@H](NC(=O)[C@H](N)Cc1ccc(F)cc1)C(=O)N1CCCCC1 — higher, > 100 µM
- NC(N)=NCCC[C@H](Cc1ccccc1)NC(=O)[C@H](N)Cc1ccc(F)cc1 — 2.6-fold lower, 3.5 µM

biological target: T2, Melanocyte-stimulating hormone receptor (Homo sapiens, UniProt Q01726); assay: Displacement of europium labeled NDP-alpha-MSH from human MC1 receptor expressed in HEK293 cells; format: cell-based; in short: as §1
T2 sequence (Q01726 whole entry): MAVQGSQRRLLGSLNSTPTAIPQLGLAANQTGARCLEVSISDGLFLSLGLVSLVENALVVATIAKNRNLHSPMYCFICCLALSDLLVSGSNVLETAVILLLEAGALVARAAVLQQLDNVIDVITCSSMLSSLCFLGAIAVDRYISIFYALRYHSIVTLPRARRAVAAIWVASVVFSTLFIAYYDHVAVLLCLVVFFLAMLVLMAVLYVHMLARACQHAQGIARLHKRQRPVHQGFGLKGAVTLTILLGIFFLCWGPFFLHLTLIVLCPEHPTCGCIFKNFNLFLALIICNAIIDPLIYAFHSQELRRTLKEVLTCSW

`NC(N)=NCCC[C@@H](CN1CCCCC1)NC(=O)[C@H](N)Cc1ccc(F)cc1` and `N=C(N)NCCC[C@H](NC(=O)[C@H](N)Cc1ccc(F)cc1)C(=O)N1CCCCC1` cannot be ordered by Ki: greater than 100 µM for the first, greater than 100 µM for the second.

`N[C@H](Cc1ccc(Cl)cc1)C(=O)N1CCC(Cn2cncn2)(C2CCCCC2)CC1` and `N[C@H](Cc1ccc(F)cc1)C(=O)NCCC(Cn1cncn1)C1CCCCC1` (some centres undefined) cannot be ordered by Ki: greater than 10 µM for the first, greater than 25 µM for the second.

Molecule `NC(N)=NCCC[C@H](Cc1ccccc1)NC(=O)[C@H](N)Cc1ccc(F)cc1` has a Ki greater than 25 µM.

biological target: T2, Melanocyte-stimulating hormone receptor; assay: Agonist activity at human MC1 receptor expressed in HEK293 cells; format: functional, cell-based
In short: (§2)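 HEK293 cells stably transfected with the receptor subtype and a CRE-luciferase reporter; cells assayed in 96-well format for luciferase activity. Response expressed as percent of maximal activity (Emax) of NDP-MSH (MT-I) reference agonist.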

Point of comparison: `N[C@H](Cc1ccc(Cl)cc1)C(=O)N1CCC(Cn2cncn2)(C2CCCCC2)CC1`, EC50 2 µM. Against it:
- NC(N)=NCCC[C@@H](CN1CCCCC1)NC(=O)[C@H](N)Cc1ccc(F)cc1 — higher, > 50 µM
- N=C(N)NCCC[C@H](CC1CCCCC1)NC(=O)[C@H](N)Cc1ccc(F)cc1 — higher, > 25 µM
- N[C@H](Cc1ccc(F)cc1)C(=O)NCCC(Cn1cncn1)C1CCCCC1 (some centres undefined) — higher, > 25 µM
- N=C(N)NCCC[C@H](NC(=O)[C@H](N)Cc1ccc(F)cc1)C(=O)N1CCCCC1 — higher, > 50 µM

biological target: T3, Melanocortin receptor 4 (Homo sapiens, UniProt P32245); assay: Displacement of europium labeled NDP-alpha-MSH from human MC4 receptor expressed in HEK293 cells; format: cell-based; in short: as §1
T3 sequence (P32245 whole entry): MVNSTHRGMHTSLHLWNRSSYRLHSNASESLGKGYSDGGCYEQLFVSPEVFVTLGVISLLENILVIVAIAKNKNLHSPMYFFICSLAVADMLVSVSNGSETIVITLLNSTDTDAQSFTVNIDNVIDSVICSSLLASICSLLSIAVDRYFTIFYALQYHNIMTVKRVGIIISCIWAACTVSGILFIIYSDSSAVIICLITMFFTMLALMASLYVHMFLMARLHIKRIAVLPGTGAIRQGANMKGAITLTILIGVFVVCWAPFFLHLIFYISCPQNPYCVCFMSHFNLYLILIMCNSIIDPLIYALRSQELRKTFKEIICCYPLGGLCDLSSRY

Point of comparison: `NC(N)=NCCC[C@H](Cc1ccccc1)NC(=O)[C@H](N)Cc1ccc(F)cc1`, Ki 4.2 µM. Against it:
- NC(N)=NCCC[C@@H](CN1CCCCC1)NC(=O)[C@H](N)Cc1ccc(F)cc1 — higher, > 100 µM
- N=C(N)NCCC[C@H](CC1CCCCC1)NC(=O)[C@H](N)Cc1ccc(F)cc1 — 1.6-fold higher, 6.7 µM
- N[C@H](Cc1ccc(Cl)cc1)C(=O)N1CCC(Cn2cncn2)(C2CCCCC2)CC1 — 180-fold lower, 0.023 µM
- N[C@H](Cc1ccc(F)cc1)C(=O)NCCC(Cn1cncn1)C1CCCCC1 (some centres undefined) — higher, > 50 µM
- N=C(N)NCCC[C@H](NC(=O)[C@H](N)Cc1ccc(F)cc1)C(=O)N1CCCCC1 — higher, > 25 µM

biological target: T1, Melanocortin receptor 3; assay: Agonist activity at human MC3 receptor expressed in HEK293 cells; format: functional, cell-based; in short: as §2

Point of comparison: `N[C@H](Cc1ccc(Cl)cc1)C(=O)N1CCC(Cn2cncn2)(C2CCCCC2)CC1`, EC50 0.23 µM. Against it:
- NC(N)=NCCC[C@@H](CN1CCCCC1)NC(=O)[C@H](N)Cc1ccc(F)cc1 — higher, > 100 µM
- N=C(N)NCCC[C@H](CC1CCCCC1)NC(=O)[C@H](N)Cc1ccc(F)cc1 — higher, > 15 µM
- N[C@H](Cc1ccc(F)cc1)C(=O)NCCC(Cn1cncn1)C1CCCCC1 (some centres undefined) — higher, > 50 µM
- N=C(N)NCCC[C@H](NC(=O)[C@H](N)Cc1ccc(F)cc1)C(=O)N1CCCCC1 — higher, > 25 µM
- NC(N)=NCCC[C@H](Cc1ccccc1)NC(=O)[C@H](N)Cc1ccc(F)cc1 — higher, > 100 µM

biological target: T3, Melanocortin receptor 4; assay: Agonist activity at human MC4 receptor expressed in HEK293 cells; format: functional, cell-based; in short: as §2

Point of comparison: `N[C@H](Cc1ccc(Cl)cc1)C(=O)N1CCC(Cn2cncn2)(C2CCCCC2)CC1`, EC50 0.016 µM. Against it:
- NC(N)=NCCC[C@@H](CN1CCCCC1)NC(=O)[C@H](N)Cc1ccc(F)cc1 — higher, > 100 µM
- N=C(N)NCCC[C@H](CC1CCCCC1)NC(=O)[C@H](N)Cc1ccc(F)cc1 — higher, > 50 µM
- N[C@H](Cc1ccc(F)cc1)C(=O)NCCC(Cn1cncn1)C1CCCCC1 (some centres undefined) — higher, > 25 µM
- N=C(N)NCCC[C@H](NC(=O)[C@H](N)Cc1ccc(F)cc1)C(=O)N1CCCCC1 — higher, > 50 µM
- NC(N)=NCCC[C@H](Cc1ccccc1)NC(=O)[C@H](N)Cc1ccc(F)cc1 — higher, > 100 µM

Reference: ChEMBL document CHEMBL1142292, “Synthesis and biological activity of novel peptide mimetics as melanocortin receptor agonists” (Bioorg Med Chem Lett, 2008)
